Data published in ChEMBL document CHEMBL1154888, “Discorhabdins from the Korean marine sponge Sceptrella sp” (J Nat Prod, 2010).
pIC50: −log10 of the molar value. Converted amounts (≈) assume the structure as drawn.

Assays:
K562 = assay: Cytotoxicity against human K562 cells assessed as viable cells after 72 hrs by MTS/PMS assay; type: functional, cell-based; conditions: K562, 72 h
Bacillus subtilis = assay: Antibacterial activity against Bacillus subtilis ATCC 6633; type: functional
Proteus vulgaris = assay: Antibacterial activity against Proteus vulgaris ATCC 3851; type: functional
Micrococcus luteus = assay: Antibacterial activity against Micrococcus luteus IFO 12708; type: functional
Escherichia coli = assay: Antibacterial activity against Escherichia coli ATCC 25922; type: functional
Salmonella enterica = assay: Antibacterial activity against Salmonella Typhimurium ATCC 14028; type: functional, Salmonella enterica subsp. enterica serovar Typhimurium
Staphylococcus aureus = assay: Antibacterial activity against Staphylococcus aureus […]; type: functional
Sortase A = biological target: T1, Sortase A (Staphylococcus aureus, UniProt Q9S446); assay: Inhibition of Staphylococcus aureus sortase A after 1 hr in the presence of fluorescent peptide Dabcul-QALPETGEE-Edans by fluorimetry
T1 sequence (Q9S446 whole entry): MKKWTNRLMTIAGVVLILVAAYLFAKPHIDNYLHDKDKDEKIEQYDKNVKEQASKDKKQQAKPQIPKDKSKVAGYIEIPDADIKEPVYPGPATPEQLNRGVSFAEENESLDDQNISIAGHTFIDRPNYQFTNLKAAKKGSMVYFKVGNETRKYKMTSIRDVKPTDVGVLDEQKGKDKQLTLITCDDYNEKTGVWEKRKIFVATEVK
Method in brief: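 p-Hydroxymercuribenzoic acid (p-HMB) run alongside as the positive control.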

[1] = biological target: T2, Sortase A (Staphylococcus aureus) (UniProt Q9S446); assay: Selectivity ratio, inhibition of recombinant sortase A from Staphylococcus aureus of drug over the para-(hydroxymercury)benzoic acid sodium salt
T2 sequence (whole entry): T1 sequence (Q9S446 whole entry)

SMILES | pIC50 (K562) | MIC (Bacillus subtilis) [µg/mL] | MIC (Proteus vulgaris) [µg/mL] | MIC (Micrococcus luteus) [µg/mL] | MIC (Escherichia coli) [µg/mL] | MIC (Salmonella enterica) [µg/mL] | MIC (Staphylococcus aureus) [µg/mL] | pIC50 (Sortase A) | Selectivity ratio [1]
COc1cccc2c1C(=O)c1c(O)c3c(c(O)c1C2=O)C[C@@](O)(C(=O)CO)C[C@@H]3O[C@H]1C[C@H](N)[C@H](O)[C@H](C)O1 [DOXORUBICIN] | 5.07 | – | – | – | – | – | – | – | –
O=C1C=CC2(C=C1)CCNC1=C2C2=NCCc3c[nH]c(c32)C1=O [DIDEBROMODISCORHABDIN C] | 4.68 | > 100 | > 100 | > 100 | > 100 | > 100 | > 100 | 3.89 | –
O=C1C2=C3C4=[N+](CCc5c[nH]c1c54)C1[C@H](O)C=C4S[C@@H](C[C@@]43[C@H]1O)N2 | 5.60 | 100 | 50 | 25 | > 100 | > 100 | > 100 | 3.72 | –
O=C1C(Br)=CC2(C=C1Br)CCNC1=C2C2=NCCc3c[nH]c(c32)C1=O [DISCORHABDIN C] | 4.60 | 25 (≈ 54 µM) | 50 (≈ 108 µM) | 12.5 (≈ 27 µM) | > 100 | > 100 | > 100 | 3.78 | –
CC1(C)S[C@@H]2[C@H](NC(=O)[C@H](N)c3ccccc3)C(=O)N2[C@H]1C(=O)O [AMPICILLIN] | – | 1.56 (≈ 4.46 µM) | 3.12 (≈ 8.93 µM) | 1.56 (≈ 4.46 µM) | 12.5 (≈ 35.8 µM) | 3.12 (≈ 8.93 µM) | 1.56 (≈ 4.46 µM) | – | –
O=C1C=C[C@]2(C=C1Br)CCNC1=C2C2=NCCc3c[nH]c(c32)C1=O | 5.89 | 50 (≈ 130 µM) | 25 (≈ 65.1 µM) | 50 (≈ 130 µM) | > 100 | 50 (≈ 130 µM) | 100 (≈ 260 µM) | 3.73 | –
O=C1C(NCCc2ccc(O)cc2)=CC2=NCCc3c[nH]c1c32 [MAKALUVAMINE D] | 4.61 | 25 (≈ 81.3 µM) | > 100 | 50 (≈ 163 µM) | > 100 | 100 (≈ 325 µM) | > 100 | 3.83 | –
CO[C@H]1C2C(=O)C=C3S[C@H]4C[C@]31C1=C(N4)C(=O)c3[nH]cc4c3C1=[N+]2CC4 | 5.60 | 50 | 100 | 12.5 | > 100 | 100 | 50 | 3.83 | –
O=C1C2=C3C4=[N+](CCc5c[nH]c1c54)C1C(=O)C=C4S[C@@H](C[C@@]43[C@H]1O)N2 | 5.35 | 25 | 100 | 12.5 | > 100 | 100 | 50 | 3.89 | –
O=C1C(NC2Cc3cc(Br)c(O)cc3S2)=CC2=NCCc3c[nH]c1c32 (centres undefined) [MAKALUVAMINE F] | 5.05 | 12.5 (≈ 30 µM) | 25 (≈ 60.1 µM) | 3.12 (≈ 7.51 µM) | > 100 | 100 (≈ 240 µM) | 50 (≈ 120 µM) | 3.76 | –
O=C1C2=C(C3=NCCc4c[nH]c1c43)C1(C=C(Br)C(O)C(Br)=C1)CCN2 (centres undefined) [DIHYDRODISCORHABDIN C] | 4.69 | 100 (≈ 215 µM) | > 100 | 100 (≈ 215 µM) | > 100 | > 100 | > 100 | < 3.52 | –
O=C1C=C2S[C@H]3C[C@]2(C=C1Br)C1=C(N3)C(=O)c2[nH]cc3c2C1=NCC3 [(+)-DISCORHABDIN B] | 5.14 | 12.5 (≈ 30.2 µM) | 3.12 (≈ 7.54 µM) | 25 (≈ 60.3 µM) | > 100 | 100 (≈ 241 µM) | 50 (≈ 121 µM) | 3.88 | –
O=C1C2=C3C4=[N+](CCc5c[nH]c1c54)C1C[C@@]34C[C@@H](N2)SC4=CC1=O | 5.21 | 25 | > 100 | 6.25 | > 100 | > 100 | 100 | – | –
O=C1C=C[C@@]23C[C@@H](NC4=C2C2=NCCc5c[nH]c(c52)C4=O)SC3=C1 [1-DEBROMODISCORHABDIN B] | 4.60 | 12.5 (≈ 37.3 µM) | 50 (≈ 149 µM) | 25 (≈ 74.5 µM) | > 100 | 50 (≈ 149 µM) | 25 (≈ 74.5 µM) | 3.80 | –
O=C1C2=C3C4=[N+](CCc5c[nH]c1c54)C1[C@H](O)CC(=O)[C@@]3(C[C@@H](O)N2)[C@H]1O | 5.66 | > 100 | > 100 | 50 | > 100 | > 100 | > 100 | 5.19 | 10
O=C1C2=C3C4=[N+](CCc5c[nH]c1c54)C1C[C@@]34C[C@@H](N2)SC4=C[C@H]1O | 5.68 | 25 | 50 | 25 | > 100 | > 100 | > 100 | 4.12 | –
